Source: PubChem BioAssay (several laboratories)
Sampled rows, rich in hits. Any-hit rate of the full collection: about 12%.
WT yeast gro inh: growth inhibition of WT yeast, mitochondrial fusion screen; mitochondrial fusion phenotypic screen, WT strain; inhibition, % at 10 µM; 2.1% of 190,000 active; AID 1362; in the data active means inhibition above about 58%; tested in S. cerevisiae
Diaphorase inh: inhibits diaphorase or chemically oxidizes, flagging diaphorase assay artifacts; diaphorase resazurin-to-resorufin fluorescence, NADH, 16 min; bacterial (C. kluyveri) enzyme, not human; AID 1217; inhibition, % at 20 µM; 0.69% of 190,000 active;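 active means primary screen inhibition at 20 µM above a set limit, cut at about 50% in these data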
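System: Diaphorase enzyme from Clostridium kluyveri | Amount: Enzyme working solution with 0.14 U/mL diaphorase | Benchmarks: No-NADH positive control and DMSO neutral control | Signal: Fluorescence of resorufin formed from resazurin, Ex 544/Em 590 nm | Schedule: 16-min room-temperature incubation before reading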
Diaphorase act: counter-screen for diaphorase-based assays: diaphorase activators and chemical reducers. Diaphorase/resazurin coupled assay, resorufin fluorescence, 16 min; hits give high values; 1 = vehicle wells, 0 = NADH-free wells. activation factor at 20 µM. 0.005% of 190,000 active;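 active means diaphorase activity raised at least twofold by the compound at 20 µM; inactive means activation factor below 2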
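Test system: Clostridium kluyveri diaphorase, purified enzyme. Buffer or medium: 50 mM HEPES pH 7.4 buffer plus MgCl2 and Tween 20. Also added: 0.114 mM NADH and 0.1 mM resazurin, final amounts. Dosing: compound 20 µM once, DMSO 1%. Schedule: 16 min enzyme reaction, ambient temperature. Detection: fluorescence of resorufin, 544 nm excitation, 590 nm emission.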
KCC2 mod: modulates chloride dependent transport by human KCC2; 2.2% of 190,000 active; B-score of Tl+ flux slope (higher = more flux/activation; lower = inhibition) at 10 µM; KCC2 cells, thallium flux FluoZin-2 fluorescence; Q9H2X9;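 active means thallium flux slope and its plate-corrected score both differing from the plate sample mean at a set confidence after two filtering rounds, in either direction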;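 further: slope of fluorescence scaled to starting intensity during 10 to 20 s after thallium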
L major viab: inhibitors of Leishmania major promastigote growth; AID 1063; 9% of 200,000 active; Leishmania major promastigotes, resazurin fluorescence viability; inhibition, % at 10 µM; in the data active means inhibition above about 50%;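 further: promastigotes grown with compound for 44 hours at 28 °C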
ROMK mod: modulators of human ROMK potassium channel | P48048 | Tet-inducible ROMK, thallium flux fluorescence; actives lie on both sides | B-score at 10 µM | 2% of 130,000 active;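 active means signal ratio slope over the read window, or its plate-corrected B-score, at least 3 SD from the plate mean, either direction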;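 further: B-score of the F/F0 ratio slope over 7 to 12 s after thallium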
Target sequence (P48048 whole entry, looked up): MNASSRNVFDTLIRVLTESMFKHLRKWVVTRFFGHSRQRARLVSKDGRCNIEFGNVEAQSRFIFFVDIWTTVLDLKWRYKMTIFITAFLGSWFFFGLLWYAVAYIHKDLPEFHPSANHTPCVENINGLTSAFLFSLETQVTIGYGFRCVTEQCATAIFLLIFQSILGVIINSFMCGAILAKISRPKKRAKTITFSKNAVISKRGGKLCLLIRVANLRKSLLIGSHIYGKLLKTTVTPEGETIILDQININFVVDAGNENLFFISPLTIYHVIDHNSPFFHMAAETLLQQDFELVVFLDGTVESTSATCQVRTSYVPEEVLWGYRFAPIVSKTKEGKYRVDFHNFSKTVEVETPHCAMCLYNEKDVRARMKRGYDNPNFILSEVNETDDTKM
Of the large screens only hits and unclear results are named; the others gave an inactive call.

COc1cccc(N2CCN(C(=O)c3nc4nc(C)cc(C)n4n3)CC2)c1	none
Oc1ccccc1Nc1nc(NCc2ccccc2)c2ccccc2n1	WT yeast gro inh 86.0, L major viab 100.4
O=C(NCc1cccs1)Nc1cccc(Cl)c1	none (no result: WT yeast gro inh, Diaphorase inh, Diaphorase act)
CC(=O)N(C)C1=C(N2CCOCC2)C(=O)c2ccccc2C1=O	L major viab 95 (no result: KCC2 mod)
COc1ccc(N=C2SC(C(=O)N3CCN(c4ccc([N+](=O)[O-])cc4)CC3)CC(=O)N2C)cc1 (configuration not stated)	L major viab 52
CCN(CC)S(=O)(=O)c1ccc(N2CCCCC2)c(NC(=O)/C=C/c2cc(OC)c(OC)c(OC)c2)c1	L major viab 69
CSc1ccc(Cc2ccc(Cl)cc2Cl)nn1	none (no result: ROMK mod)
CSc1nc2ccc(NS(=O)(=O)c3cccc(Cl)c3Cl)cc2s1	WT yeast gro inh 81 (no result: ROMK mod)
COc1ccc(OC)c(-c2csc(NC(=O)CSc3ccc(Br)cc3)n2)c1	L major viab 53.5
COc1cc(/C=C(\C#N)c2nc3ccc(C)cc3[nH]2)cc([N+](=O)[O-])c1O	Diaphorase inh 98.0 (no result: KCC2 mod)
COc1ccc2cc(Br)ccc2c1CC(=O)NC(C)(C)C	none
O=c1oc2c(O)c(O)cc3c(=O)oc4c(O)c(O)cc1c4c23	Diaphorase inh 86 (no result: ROMK mod)
CCOC(=O)c1c(N)sc(C(=O)Nc2ccccc2F)c1C	none (no result: KCC2 mod)
COC(/C=C/Nc1ccc(C)c(C)c1)=C(C#N)C#N	none (no result: KCC2 mod, ROMK mod)
COCCn1nnnc1C(c1ccccc1OC)N1CCc2ccccc2C1 (configuration not stated)	L major viab 85.4 (no result: WT yeast gro inh, Diaphorase inh, Diaphorase act)
Fc1ccc(C2CC(c3cccs3)=NN2C(=S)Nc2ccccc2)cc1 (configuration not stated)	L major viab 53 (no result: ROMK mod)
Cc1cccc(C)c1NC(=O)/C(C#N)=C/c1cccs1	none (no result: ROMK mod)
O=C(c1ccco1)N1CCN(C(c2ccccc2Cl)c2nnnn2Cc2ccco2)CC1 (configuration not stated)	none (no result: ROMK mod)
C/C(CC(=O)Nc1ccc([N+](=O)[O-])cc1)=N/NC(=O)C1C2CCCCC21 (configuration not stated)	none (no result: WT yeast gro inh, Diaphorase inh, Diaphorase act, L major viab, ROMK mod)
COc1cccc(CNC(=O)CCC2CCCN(C(=O)CCC(F)(F)F)C2)c1 (configuration not stated)	none
COc1ccccc1NC(=S)NC1CCCCCCCCCCC1	none (no result: WT yeast gro inh, Diaphorase inh, Diaphorase act, L major viab)
O=C(c1ccc(Cl)cc1)c1c[nH]c(C(=O)NNc2cccc(Cl)n2)c1	none (no result: KCC2 mod)
CCOC(=O)c1c(NC(=O)COC(=O)c2cc(OC)c(OC)cc2[N+](=O)[O-])sc(C)c1CC	none
CC(C)(C)c1ccccc1OCC(=O)Nc1ncn[nH]1	none
Cc1ccc(CNc2ncc(-c3ccc4c(c3)OCO4)n2C)cc1	L major viab 87.6 (no result: KCC2 mod, ROMK mod)
C=C(C)COc1ccc(-c2[nH]ncc2-c2ccccc2OC)c(O)c1	none (no result: KCC2 mod)
CCOC(=O)C1=NN(c2cccc(C)c2)C2(S1)SC(C(C)=O)=C(C)N2c1ccccc1 (configuration not stated)	WT yeast gro inh 77
Cc1ccc(NC(=O)C2Cc3ccccc3CN2C(=O)c2ccccc2)cc1Cl (configuration not stated)	none
CCOC(=O)C1=C(C)NC2=C(C(=O)c3ccccc32)C1c1cccnc1 (configuration not stated)	L major viab 81.9
O=C(N/N=C/c1ccccc1)c1ccc(OCc2ccccc2)cc1	none
NC(=O)c1ccsc1NC(=O)COC(=O)Cc1cccc2ccccc12	WT yeast gro inh 78
CCn1cc(C(=O)NCCCN2CCCC2)c(=O)c2cc(S(=O)(=O)N3CCc4ccccc4C3)ccc21	none
CCCC(=O)OC(C(=O)Nc1cc(C(F)(F)F)ccc1Cl)c1ccccc1 (configuration not stated)	L major viab 90 (no result: ROMK mod)
Cc1cc(Cl)ccc1Oc1ncnc2onc(C)c12	none
Cc1ccc(S(=O)(=O)N2CCN(C(=O)c3ccccc3)CC2)c(C)c1NS(C)(=O)=O	none
CCOC(=O)c1c(NC(C)=O)sc2c(OCCN(CC)CC)c(Br)ccc12	L major viab 99.8
CCN1CC(C)C(O)(c2ccccc2)CC1C (configuration not stated)	L major viab 79 (no result: KCC2 mod)
Cc1ccc(S(=O)(=O)Nc2cccc3ncccc23)cc1	none (no result: WT yeast gro inh, Diaphorase inh, Diaphorase act, L major viab)
CN1CCN(c2nc(-c3cccnc3)nc3ccccc23)CC1	WT yeast gro inh 94
CCOc1ccc(-c2nc(-c3ccncc3)no2)cc1OCC	L major viab 89 (no result: KCC2 mod)
CC(C)N(CC#CCC(O)(c1ccccc1)c1ccccc1)C(C)C	L major viab 87.8
COc1ccc2nc(SCC(=O)Nc3ccccc3)[nH]c2c1	none (no result: KCC2 mod)
COc1ccc(C2CC(c3ccccc3)=NN2C(=O)CN2N=NC3C(=O)N(c4cccc(F)c4)C(=O)C32)cc1 (configuration not stated)	none (no result: ROMK mod)
N#C/C(=C\c1c[nH]c2ccccc12)C(=O)Nc1ncc(Cc2ccc(Cl)cc2Cl)s1	none (no result: ROMK mod)
COc1cc(Nc2c3c(nc4ccccc24)CCCC3)cc(OC)c1OC	L major viab 66
COCCn1nnnc1C(c1ccc(OC)cc1OC)N1CCN(c2ccccc2F)CC1 (configuration not stated)	none
CN(C)C(=O)CSc1nnc(-c2ccncc2)n1Cc1ccco1	none
Cc1ccc(N(CCC#N)C(=O)CCl)cc1C	L major viab 79
C/C(=C\c1ccccc1)C(=O)N1CCN(c2cccc(C(F)(F)F)c2)CC1	L major viab 55
CCN(C(=S)NCc1ccccc1)c1cccc2ccccc12	none
CCOC(=O)N1CCN(C(=O)CN(C)S(=O)(=O)c2ccc3c(c2)c(=O)n(C)c(=O)n3C)CC1	none (no result: ROMK mod)
COCCN1CCC(CNCc2cn(-c3cc(C)ccc3C)nc2-c2ccccc2)C1 (configuration not stated)	L major viab 100
COc1ccc(OC)c(NC(=S)NCCC(c2ccccc2)c2ccccc2)c1	none (no result: WT yeast gro inh, Diaphorase inh, Diaphorase act, ROMK mod)
O=C(Cc1ccccc1)NCC(=O)N/N=C/c1ccc(Cl)cc1	none
Cc1ccccc1NC(=O)C1Cc2ccccc2CN1C(=O)OCc1ccccc1 (configuration not stated)	L major viab 92.1
CC(=O)NCCc1nc2ccccc2n1Cc1cccc(C)c1	none (no result: WT yeast gro inh, Diaphorase inh, Diaphorase act, L major viab)
CCOc1cc(C=O)ccc1OCCSc1ccc(Cl)cc1	none (no result: KCC2 mod, ROMK mod)
C#CCNC(=O)C1=C[C@H](C(C)(C)C)C[C@H](OCc2ccc(CO)cc2)O1	none (no result: ROMK mod)
Cc1nc(Nc2ccc(F)cc2)[nH]c(=O)c1CCC(C)C	L major viab 53.4
Cc1[nH]c2ccc(-c3nnc(SCC(=O)NCc4ccco4)n3Cc3ccccc3)cc2c1C	L major viab 97
